Experimental data: ChEMBL document CHEMBL5042548, “Multiparameter Optimization of Oxidative Phosphorylation Inhibitors for the Treatment of Pancreatic Cancer” (J Med Chem, 2022)
Calls of active or inactive are those of the source. No cut-off for these calls is given here.

Columns and labels:
MIA PaCa-2 [1] = assay: Cytotoxicity against human MIA PaCa-2 cells assessed as inhibition of cell growth incubated for overnight in glucose-containing medium followed by compound addition and measured after 7 days by MTT assay; type: functional, cell-based; settings: MIA PaCa-2, 168 h
In short: (§1)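 7-day MTT in glucose medium (RPMI 1640 + 10% FBS). Seeding is 200 cells/well for MIA PaCa-2 and 300 cells/well for BxPC-3, overnight at 37 °C, 5% CO2, before compound. MTT 3 mg/mL is added for 4 h, then DMSO, and absorbance is read at 570 nm. IC50 is by nonlinear regression; ≥3 independent experiments.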

BXPC-3 = assay: Cytotoxicity against human BXPC-3 cells assessed as inhibition of cell growth incubated for overnight in glucose-containing medium followed by compound addition and measured after 7 days by MTT assay; type: functional, cell-based; settings: BXPC-3, 168 h; in short: as §1
MIA PaCa-2 [2] = assay: Cytotoxicity against human MIA PaCa-2 cells assessed as inhibition of cell growth incubated for overnight in glucose-containing medium followed by compound addition and measured after 3 days by MTT assay; type: functional, cell-based; settings: MIA PaCa-2, 72 h
In short: (§2)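 MIA PaCa-2 3-day MTT in glucose medium (RPMI 1640 + 10% FBS) or galactose medium (glucose-free RPMI + 10 mM galactose + 10% FBS). Galactose wells are seeded at 8000 cells/well. MTT read-out is at 570 nm after DMSO solubilization. IC50 is by nonlinear regression; ≥3 independent experiments.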

MIA PaCa-2 [3] = assay: Cytotoxicity against human MIA PaCa-2 cells assessed as inhibition of cell growth incubated for overnight in galactose-containing medium followed by compound addition and measured after 3 days by MTT assay; type: functional, cell-based; settings: MIA PaCa-2, 72 h; in short: as §2
[4] = Metabolic stability in mouse liver microsomes assessed as half life at 10 uM measured up to 60 mins in presence of NADPH by LC-MS/MS analysis; type: ADME, Microsome; settings: for half-life at 10 µM: liver microsomes; for t1/2: microsomes, 1 h, 10 µM
[5] = Metabolic stability in human liver microsomes assessed as half life at 10 uM measured up to 60 mins in presence of NADPH by LC-MS/MS analysis; type: ADME, Microsome; settings: for half-life at 10 µM: liver microsomes; for t1/2: microsomes, 1 h, 10 µM
[6] = Inhibition of oxidative phosphorylation in human MIA PaCa-2 cells assessed as reduction in ATP production incubated for 24 hrs in glucose-containing medium by celltiter-glo luminescence cell viability assay; type: functional, cell-based; settings: MIA PaCa-2, 24 h
In short: (§3)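 MIA PaCa-2 cells are seeded at 10000 cells/well in glucose RPMI + 10% FBS or in glucose-free RPMI + 10 mM galactose + 10% FBS. Total ATP is measured by CellTiter-Glo luminescence 24 h after compound. IC50 is by nonlinear regression; ≥3 independent experiments.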

[7] = Inhibition of oxidative phosphorylation in human MIA PaCa-2 cells assessed as reduction in ATP production incubated for 24 hrs in galactose-containing medium by celltiter-glo luminescence cell viability assay; type: functional, cell-based; settings: MIA PaCa-2, 24 h; in short: as §3
[8] = Toxicity in C57BL/6 mouse allografted with mouse Panc02 cells assessed as body weight loss at 7.5 mg/kg, ip administered once a day for 28 days and measured twice per week; type: organism-based; settings: in vivo, 672 h, time 28 day
In short: (§4)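 Female C57BL/6 mice, 6-10 weeks old, get 5×10^6 Pan02 cells s.c. in the right flank and are randomized at ~100 mm3 (n = 5/group). Dosing is daily for 28 days. Vehicle is 10% DMSO/50% PG/40% saline, except 15 mg/kg uses 10% DMSO/60% PG/30% saline. Caliper volume (length×width²)/2 and body weight are recorded twice weekly.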

[9] = Toxicity in C57BL/6 mouse allografted with mouse Panc02 cells assessed as drug tolerability at 7.5 mg/kg, ip administered once a day for 28 days; type: organism-based; settings: in vivo, 672 h, time 28 day
[10] = Toxicity in C57BL/6 mouse allografted with mouse Panc02 cells assessed as body weight loss at 15 mg/kg, ip administered once a day for 28 days and measured twice per week; type: organism-based; settings: in vivo, 672 h, time 28 day; in short: as §4
[11] = Toxicity in C57BL/6 mouse allografted with mouse Panc02 cells assessed as drug tolerability at 15 mg/kg, ip administered once a day for 28 days; type: organism-based; settings: in vivo, 672 h, time 28 day
Panc02 = assay: Antitumor activity against mouse Panc02 cells allografted in C57BL/6 mouse syngeneic model assessed as tumor growth inhibition at 2.5 mg/kg, ip administered once daily for 28 days and measured twice per week; type: functional, organism-based; settings: time 28.0 day; in short: as §4
[12] = Toxicity in C57BL/6 mouse allografted with mouse Panc02 cells assessed as body weight loss at 2.5 mg/kg, ip administered once a day for 28 days and measured twice per week; type: organism-based; settings: in vivo, 672 h, time 28 day; in short: as §4
[13] = Toxicity in C57BL/6 mouse allografted with mouse Panc02 cells assessed as drug tolerability at 2.5 mg/kg, ip administered once a day for 28 days; type: organism-based; settings: in vivo, 672 h, time 28 day

Compound | IC50 (MIA PaCa-2 [1]) [nM] | IC50 (BXPC-3) [nM] | IC50 (MIA PaCa-2 [2]) [nM] | IC50 (MIA PaCa-2 [3]) [nM] | also measured
CCN(CC)S(=O)(=O)c1ccc(S(=O)(=O)N2CCC[C@@H](C(=O)N3CCOCC3)C2)cc1 | 350 | 790 | > 10000 | 160 | 
CCN(CC)C(=O)c1ccc(S(=O)(=O)N2CCC[C@@H](C(=O)N3CCC(F)(F)CC3)C2)cc1 | 70 | 240 |  |  | 
CCN(CC)S(=O)(=O)c1ccc(S(=O)(=O)N2CCC[C@@H](C(=O)NC3CCOCC3)C2)cc1 | 3770 | 8570 | > 10000 | 1350 | 
CCN(CC)S(=O)(=O)c1ccc(S(=O)(=O)N2CCC[C@@H](C(=O)N3CCC(COC)CC3)C2)cc1 | 250 | 1360 | > 10000 | 50 | 
CCN(CC)S(=O)(=O)c1ccc(S(=O)(=O)N2CCC[C@@H](C(=O)N[C@H]3CC[C@H](OC)CC3)C2)cc1 | 1350 | 2000 | > 10000 | 2290 | 
CN(C)S(=O)(=O)c1ccc(S(=O)(=O)N2CCC[C@@H](C(=O)N3CCC(F)(F)CC3)C2)cc1 |  | 560 | > 3000 | 72.4 | half-life at 10 µM [4]: 32 min; half-life at 10 µM [5]: > 60 min; IC50 [6]: > 3000 nM; IC50 [7]: 78.9 nM; Activity [8]: Non-Toxic; Activity [9]: Non-Toxic
CCN(CC)S(=O)(=O)c1ccc(S(=O)(=O)N2CCC[C@@H](C(=O)N3CCS(=O)(=O)CC3)C2)cc1 | 900 | 4430 | > 10000 | 220 | 
CCN(CC)S(=O)(=O)c1ccc(S(=O)(=O)N2CCC[C@@H](C(=O)N3CCC(C(F)(F)F)CC3)C2)cc1 | 320 | 370 | > 10000 | 110 | 
CCN(CC)S(=O)(=O)c1ccc(S(=O)(=O)N2CCC[C@@H](C(=O)N[C@H]3CC[C@@H](OC)CC3)C2)cc1 | 960 | 2150 | > 10000 | 590 | 
CC(C)NS(=O)(=O)c1ccc(S(=O)(=O)N2CCC[C@@H](C(=O)N3CCC(F)(F)CC3)C2)cc1 | 350 | 470 |  |  | t1/2 [4]: 23.1 min; t1/2 [5]: 19.7 min
CCN(CC)S(=O)(=O)c1ccc(S(=O)(=O)N2CCC[C@@H](C(=O)N[C@H]3CCOC3)C2)cc1 | 1670 | 5270 | > 10000 | 290 | 
O=C([C@@H]1CCCN(S(=O)(=O)c2ccc(S(=O)(=O)N3CC[C@@H](O)C3)cc2)C1)N1CCC(F)(F)CC1 | 210 | 330 | > 3000 | 135 | half-life at 10 µM [4]: 26.2 min; half-life at 10 µM [5]: 31 min; IC50 [6]: > 3000 nM; IC50 [7]: 123 nM; Activity [10]: Non-Toxic; Activity [11]: Non-Toxic
FC(F)(F)c1ccc(/C=C/c2nc(COc3ccc(CCCCn4ccnn4)cc3)co2)cc1 [MUBRITINIB] | 51 |  |  |  | 
CCN(CC)S(=O)(=O)c1ccc(S(=O)(=O)N2CCC[C@@H](C(=O)N3CCC(OC)CC3)C2)cc1 | 140 | 1420 | > 10000 | 50 | 
O=C([C@@H]1CCCN(S(=O)(=O)c2ccc(S(=O)(=O)C3COC3)cc2)C1)N1CCC(F)(F)CC1 | 110 | 361 |  |  | 
CCN(CC)S(=O)(=O)c1ccc(S(=O)(=O)N2CCC[C@@H](C(=O)N[C@@H]3CCOC3)C2)cc1 | 750 | 2270 | > 10000 | 100 | 
CC(C)CS(=O)(=O)c1ccc(S(=O)(=O)N2CCC[C@@H](C(=O)N3CCC(F)(F)CC3)C2)cc1 | 80 | 311 |  |  | 
CCOC(=O)[C@@H]1CCCN(S(=O)(=O)c2ccc(S(=O)(=O)N(CC)CC)cc2)C1 |  |  |  |  | GI50 (MIA PaCa-2 [1]; time 7 day): 600 nM
CCN(CC)S(=O)(=O)c1ccc(S(=O)(=O)N2CCC[C@@H](C(=O)N3CC[C@H](OC)C3)C2)cc1 | 2460 | 6750 | > 10000 | 460 | 
CCN(CC)S(=O)(=O)c1ccc(S(=O)(=O)N2CCC[C@@H](C(=O)N3CCC(O)CC3)C2)cc1 | 870 | 4710 | > 10000 | 230 | 
O=C([C@@H]1CCCN(S(=O)(=O)c2ccc(S(=O)(=O)C3CC3)cc2)C1)N1CCC(F)(F)CC1 | 26 | 129 |  |  | 
CCP(=O)(CC)c1ccc(S(=O)(=O)N2CCC[C@@H](C(=O)N3CCC(F)(F)CC3)C2)cc1 | 21500 | > 30000 |  |  | 
CCN(CC)S(=O)(=O)c1ccc(S(=O)(=O)N2CCC[C@@H](C(=O)N3CCC(C(F)F)CC3)C2)cc1 | 420 | 450 | > 10000 | 140 | 
CCN(CC)S(=O)(=O)c1ccc(S(=O)(=O)N2CCC[C@@H](C(=O)N3CCC(F)(F)CC3)C2)cc1 | 16 | 120 | > 10000 | 19 | t1/2 [4]: 2.6 min; half-life at 10 µM [5]: 2.74 min; IC50 [6]: > 3000 nM; IC50 [7]: 21.3 nM
O=C([C@@H]1CCCN(S(=O)(=O)c2ccc(S(=O)(=O)N3CC[C@H](O)C3)cc2)C1)N1CCC(F)(F)CC1 | 590 | 580 |  |  | 
CCC(CC)S(=O)(=O)c1ccc(S(=O)(=O)N2CCC[C@@H](C(=O)N3CCC(F)(F)CC3)C2)cc1 | 13 | 40 |  |  | t1/2 [4]: 8.7 min; t1/2 [5]: 17.1 min
CP(C)(=O)c1ccc(S(=O)(=O)N2CCC[C@@H](C(=O)N3CCC(F)(F)CC3)C2)cc1 | > 30000 | > 30000 |  |  | 
CCN(CC)S(=O)(=O)c1ccc(S(=O)(=O)N2CCC[C@@H](C(=O)N3CC[C@@H](OC)C3)C2)cc1 | 3910 | 11500 | > 10000 | 1070 | 
O=C([C@@H]1CCCN(S(=O)(=O)c2ccc(S(=O)(=O)C3CCC3)cc2)C1)N1CCC(F)(F)CC1 | 9 | 78 | > 3000 | 12.6 | half-life at 10 µM [4]: 44 min; half-life at 10 µM [5]: > 60 min; IC50 [6]: > 3000 nM; IC50 [7]: 15.8 nM; Activity (Panc02): Active; Activity [12]: Non-Toxic; Activity [13]: Non-Toxic
